# Published values of several laboratories.
# Compare with care: the assays were run in different laboratories.
# Organism: Plasmodium falciparum
# Read-out: parasite growth
SMILES,assay,test system,conditions,EC50 [µM]
COc1cc(C(=O)N(C)C)ccc1-c1cc2nccc(-c3ccc4ccncc4c3)c2o1,,3D7,"72 h, blood stage",0.997
COc1ccc(Nc2ccnc3cc(-c4ccc(S(=O)(=O)N5CCN(C)CC5)cc4)ccc23)cc1,,D6,"drug-resistant strain, blood stage",0.018
CCn1cc(C(=O)N2CCN(C)CC2)c(=O)c2cc(F)c(N3CCC(C)CC3)cc21,,3D7,"72 h, blood stage",> 10
C[C@H]1[C@@H](O)O[C@@H]2O[C@@]3(C)CC[C@H]4[C@H](C)CC[C@@H]1[C@@]24OO3,,NF54,"24 h, gametocyte",0.0138
COc1ccc(OCCCO)cc1-c1cn2cc(-c3nnc(NCCCCc4ccccc4)o3)ccc2n1,,3D7,"72 h, blood stage",2.98
CC(C)(C)OC(=O)Nc1ccc2c(Nc3ccc(OCc4cccc(F)c4)c(Cl)c3)ccnc2c1,,D6,"drug-resistant strain, blood stage",0.05
CC/N=C(\c1ccc(OC)c(OC)c1)N1CCCc2cc(C3=NNC(=O)SC3C)ccc21 (centres unmarked),,3D7,"72 h, blood stage",1.79
CCn1cc(-c2nc(C)no2)c(=O)c2cc(F)c(N3CCN(C)CC3)cc21,,3D7,"72 h, blood stage",4.57
CN1CCN(S(=O)(=O)c2cccc(-c3ccc4c(Nc5ccc(OCc6cccc(F)c6)c(Cl)c5)ccnc4c3)c2)CC1,,D6,"drug-resistant strain, blood stage",0.01
CCCNCC(O)COc1ccccc1C(=O)CCc1ccccc1 (centres unmarked),SYBR Green,3D7,blood stage,2.69
CCn1cc(C(=O)N2CCOCC2)c(=O)c2cc(F)c(N3CCC(C)CC3)cc21,,3D7,"72 h, blood stage",> 10
CCOC(=O)c1c(NC(=O)c2ccccc2)sc2c(O)c(CCN(C)C)ccc12,,3D7,"48 h, blood stage",≤ 0.2
Cn1cc(-c2cnc3[nH]cc(-c4cn(Cc5cccc(F)c5F)nn4)c3c2)cn1,,3D7,"72 h, blood stage",0.599
CCn1cc(-c2nc(C)no2)c(=O)c2cc(F)c(N3CCN(C(C)=O)CC3)cc21,,3D7,"72 h, blood stage",> 10
CN1CCN(S(=O)(=O)c2ccc(-c3ccc4c(Nc5cnc(C#N)cn5)ccnc4c3)cc2)CC1,,D6,"drug-resistant strain, blood stage",0.12
COc1ccc(CNc2nc(-c3ccc(C(=O)O)nc3)nc3sc4c(c23)CCCC4)cc1Cl,,3D7,"72 h, blood stage",1.59
Cc1ccc(Nc2ccnc3cc(-c4ccc(S(=O)(=O)N5CCN(C)CC5)cc4)ccc23)cn1,,D6,"drug-resistant strain, blood stage",0.022
CCn1cc(-c2nc(C)no2)c(=O)c2cc(F)c(N3CCC(c4ccccc4)CC3)cc21,,3D7,"72 h, blood stage",0.03
Cc1cc(Nc2ccnc3cc(-c4ccc(S(=O)(=O)N5CCN(C)CC5)cc4)ccc23)sn1,,D6,"drug-resistant strain, blood stage",0.11
CCn1cc(-c2nc(C)no2)c(=O)c2cc(F)c(N3CCCC3)cc21,,3D7,"72 h, blood stage",0.5
